In the library only some 1.7% were active in any assay of this set; here they are far more common.
Vif imaging = blocks HIV Vif function | HEK293T cells, Vif self-association by quenched fluorescence, imaging, 24 h | inhibition, % at 7.49 µM | hit rate 0.35% among 340,000 | AID 602346; in the data active = inhibition above about 50%, passing the limit was not always enough
Myeloid diff 2 = promotes myeloid progenitor differentiation | ER-HoxA9 myeloid progenitors, lysozyme-GFP differentiation, flow cytometry | calls only at 10 µM | hit rate 1% among 360,000;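 active = normalized GFP-positive differentiation at or above the plate's own cutoff, the solvent-only control mean plus 3 SD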;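 also: cells exposed to compound for four days before flow analysis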
T cell HTS = T cell immune modulators affecting CD8 T cell-vesicle binding | response (vesicle binding), % at 7 µM | 2C CD8+ T cell-vesicle binding, flow cytometry; hits give low values | hit rate 0.068% among 330,000;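 active = response, share of CD8 T cells binding vesicles, and their 90th percentile fluorescence all below set limits, cut at about 80% in these data, passing the limit was not always enough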;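 also: values below 100% mean blocked vesicle binding to the CD8+ T cells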
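material = purified 2C TCR transgenic mouse naive CD8+ T cells | controls = Unloaded micro-vesicles (low), QL9 vesicles with 0.7% DMSO (high) | detection = cytometric PE anti-B7-1 and Alexa647 anti-CD8 signals after 1% paraformaldehyde fixation | incubation = binding step 1.5 h, 37 °C, antibody labelling 20 min, ice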
Pemphigus Ab inh = blocks pemphigus antibody binding to human desmoglein-3; binding (percent of control), % at 10 µM; P32926; DSG3-coupled beads, scFv-anti-DSG3-GFP binding, flow cytometry; hits give low values; hit rate 0.48% among 310,000; AID 588358;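 active = binding more than 3 SD below its plate's average and above zero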;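 also: hits lower antibody fragment binding to DSG3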
Target sequence (P32926 whole entry, looked up, the tested form may be a part): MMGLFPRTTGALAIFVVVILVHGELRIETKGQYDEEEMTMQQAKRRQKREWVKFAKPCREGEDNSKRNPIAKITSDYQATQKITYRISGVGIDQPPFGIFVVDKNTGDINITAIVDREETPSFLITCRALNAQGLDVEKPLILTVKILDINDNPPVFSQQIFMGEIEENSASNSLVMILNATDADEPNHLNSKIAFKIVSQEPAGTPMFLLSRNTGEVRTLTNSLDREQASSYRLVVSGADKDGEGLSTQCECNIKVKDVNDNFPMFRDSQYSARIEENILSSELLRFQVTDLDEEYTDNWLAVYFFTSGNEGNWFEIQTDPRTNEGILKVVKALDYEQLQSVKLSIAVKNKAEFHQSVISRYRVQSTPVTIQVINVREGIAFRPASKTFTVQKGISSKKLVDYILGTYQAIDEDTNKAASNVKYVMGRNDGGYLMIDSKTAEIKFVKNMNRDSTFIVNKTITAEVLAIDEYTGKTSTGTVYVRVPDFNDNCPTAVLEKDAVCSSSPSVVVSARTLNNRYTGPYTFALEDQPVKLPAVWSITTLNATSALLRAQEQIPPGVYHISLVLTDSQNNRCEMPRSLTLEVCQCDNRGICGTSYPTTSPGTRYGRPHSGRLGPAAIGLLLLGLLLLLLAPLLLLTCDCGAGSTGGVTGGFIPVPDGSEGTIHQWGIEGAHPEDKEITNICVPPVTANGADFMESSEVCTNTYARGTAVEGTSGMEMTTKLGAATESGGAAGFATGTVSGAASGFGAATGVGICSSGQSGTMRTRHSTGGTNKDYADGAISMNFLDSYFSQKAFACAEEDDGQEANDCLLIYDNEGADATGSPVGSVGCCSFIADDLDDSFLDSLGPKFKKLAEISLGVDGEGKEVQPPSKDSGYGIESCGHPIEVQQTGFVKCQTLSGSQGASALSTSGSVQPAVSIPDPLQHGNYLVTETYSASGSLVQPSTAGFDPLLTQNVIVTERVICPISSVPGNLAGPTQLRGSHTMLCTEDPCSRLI
Myeloid diff = myeloid differentiation induction; calls only; hit rate 2% among 2,300; ER-HoxA9 myeloid progenitors, GFP/Mac1 double-positive flow; shares compounds with Myeloid diff 2;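 active = share of green or green-and-red cells above 9 and 9% in run 1 or 4 and 3% in run 2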
GFP autofluor = flagged as fluorescent in myeloid differentiation counter-screen. ER-HoxA9 myeloid progenitors, no estrogen, GFP autofluorescence flow cytometry; vehicle wells 0%, positive control 100%. hit rate 7.4% among 2,300. shares compounds with Myeloid diff 2. fluorescence response, % (concentration not given with the values);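 active = over 5% cells positive for green fluorescent reporter, or over 2% positive for both it and APC stain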
A number is an active result; – = inactive; ? = inconclusive; · = no result shown; + = active, no number.

SMILES	Vif imaging	Myeloid diff 2	T cell HTS	Pemphigus Ab inh	Myeloid diff	GFP autofluor
CC1CCN(C(=O)COC(=O)/C=C/c2ccc([N+](=O)[O-])cc2)CC1	–	–	–	–	·	·
N#Cc1c(N)nc(SC2CCCCC2=O)c(C#N)c1-c1ccco1 (configuration not stated)	–	–	–	–	–	–
COc1cccc(-c2cnc3c(NC(C)=O)cc(-c4ccc(C(=O)N5CCOCC5)cc4)cn23)c1	·	–	·	·	·	·
COc1ccccc1C1CC(c2ccc(Br)cc2)=NN1C(=O)c1cccnc1 (configuration not stated)	–	–	–	–	–	–
N#CCCN(C(=O)COc1ccc(C#N)cc1)c1ccc(F)cc1	–	–	–	–	–	–
Cc1cc(C)c2cc3c(N)c(C(=O)Nc4c(C)[nH]c(=O)[nH]c4=O)sc3nc2c1	–	+	–	–	–	–
COc1cccc(-n2cc(CN(C)Cc3nc(Cc4cccc(F)c4)no3)cn2)c1	–	–	–	–	–	–
O=C(NCc1ccccc1)C1C(c2ccc3c(c2)OCO3)=Nc2ccccc2N1C(=O)c1ccco1 (configuration not stated)	·	–	·	·	–	–
O=C(c1ccc(S(=O)(=O)N2CCCCC2)cc1)N1CCN(CCN2C(=O)c3cccc4cccc(c34)C2=O)CC1	–	+	–	–	–	–
N#CCC(=O)Nc1ccc(C(=O)NCCC(c2ccccc2)c2ccccc2)cc1	–	+	–	–	–	–
COc1ccc(C(=O)Nc2ccc(NC(=O)c3ccco3)cc2)cc1	–	–	–	–	·	·
O=C1c2cccnc2C(Nc2ccccc2)N1Cc1ccco1 (configuration not stated)	–	–	–	–	–	–
O=C(NCCN1CCc2ccccc2C1)C1CCN(S(=O)(=O)N2CCCCC2)CC1	–	–	·	–	–	–
C[C@@H]1CN([C@@H](C)CO)C(=O)CCCn2nncc2CO[C@@H]1CN(C)C(=O)Nc1cccc(Oc2ccccn2)c1	–	–	·	–	–	–
O=C(NCCc1c[nH]c2ccccc12)/C(=C\c1cccnc1)NC(=O)c1ccccc1Br	–	+	–	–	–	–
COC(=O)/C(=C/Nc1ccccc1)[N+](=O)[O-]	–	·	–	–	–	–
CC(=O)Nc1cc(-c2ccc(CO)cc2)cn2c(-c3ccc(F)c(Cl)c3)cnc12	–	+	·	·	–	–
C/C(=C1/SC(N2CCCC2)=NC1=O)c1ccc(Br)cc1	–	+	–	–	+	–
CN(C)c1cccc(NC(=O)C2Cc3c(-c4ccc(Cl)cc4)ccnc3O2)c1 (configuration not stated)	–	–	·	·	·	·
CC(C)C(=O)NNC(=O)CSc1ncnc2c1cnn2-c1ccccc1Cl	–	–	–	–	·	·
CN1/C(=C\C(=S)NC(=O)c2ccc([N+](=O)[O-])cc2)C(C)(C)c2ccccc21	–	–	–	–	·	·
CCC(/C=C1\Oc2ccc(OC)cc2N1C)=C\c1sc2ccccc2[n+]1CCCS(=O)(=O)[O-]	–	–	·	–	–	85
COCCCNc1nc2cc(OC)c(OC)cc2c2nc(-c3ccccc3)nn12	–	+	–	–	–	–
C/C(Cc1ccccc1)=N\NC(=O)CNC(=O)c1ccc(Br)cc1	–	+	–	–	–	–
CC1CC(C)CN(c2ccc(-n3cnnn3)cc2[N+](=O)[O-])C1 (configuration not stated)	–	–	–	–	·	·
SMILES	Vif imaging	Myeloid diff 2	T cell HTS	Pemphigus Ab inh	Myeloid diff	GFP autofluor
COC(=O)c1cc2oc3ccccc3c2n1CC(=O)N1CCCc2ccccc21	–	+	–	·	–	–
CC(C)(C)[C@@H]1C=C(C(=O)O)[C@H](c2ccc(Cl)cc2)N1S(=O)(=O)c1ccccc1	·	+	–	–	–	–
CCN1CCN(CCCNC(=O)CCC(=O)N2CCOc3ccccc32)CC1	–	–	–	–	·	·
COc1ccccc1OCC(=O)Nc1sc2c(c1C(N)=O)CCC2	–	–	–	–	·	·
O=C(CCN1C(=O)c2ccccc2S1(=O)=O)Nc1cccc(F)c1	–	–	–	–	·	·
CN(C)CCCn1c(N)c(C#N)c2nc3ccccc3nc21	·	–	–	–	–	–
COc1cccc(C(=O)NN=C2CCCC2)c1	–	?	–	–	·	·
Cc1ccccc1S(=O)(=O)NC(=O)C1(C)CCN1C(=O)CC(c1ccccc1)c1ccccc1 (configuration not stated)	–	–	·	·	·	·
N#Cc1ccc(Cl)cc1NC(=O)CN1C(=O)C(=O)N(CCC2=CCCCC2)C1=O	·	–	·	–	·	·
COc1ccccc1NC(=O)c1c(NC(=O)c2ccco2)sc2c1CCC2	–	+	–	–	–	–
COc1cc(C(O)c2nc(-c3ccc(N(C)C)cc3)cs2)ccc1F (configuration not stated)	–	–	·	·	·	·
O=C(Nc1ccc2c(c1)OCCO2)C1C(c2ccccc2)=Nc2ccccc2N1C(=O)c1cccnc1 (configuration not stated)	·	–	·	·	·	·
COc1ccc(NS(=O)(=O)c2cccc(C(=O)NNC(=O)COc3ccccc3)c2)cc1	–	+	–	–	–	–
COc1ccc(OC)c(-n2c(O)cnc2Nc2nc(C)cc(C)n2)c1	–	–	–	·	–	–
Cc1cccc(C(O)c2ncc(-c3ccc(Cl)cc3)[nH]2)c1C (configuration not stated)	·	–	·	·	·	·
COc1ccc(NS(=O)(=O)c2cccc(C(=O)NNC(=O)CNC(=O)c3ccccc3)c2)cc1	–	–	–	–	·	·
Cc1ccc(C(C(=O)NC2CCCCC2)N(Cc2cccnc2)C(=O)C2COc3ccccc3O2)o1 (configuration not stated)	–	+	–	–	–	–
Cn1c(-c2cccs2)[n+](C)c2ccccc21	–	–	–	–	–	–
CO[C@H]1CN(C)C(=O)c2cc(NC(=O)c3ccccc3)ccc2OC[C@H](C)NC[C@@H]1C	·	–	·	·	·	·
CN1C(=O)C(CC#N)(C2(CC#N)C(=O)N(C)c3ccccc32)c2ccccc21 (configuration not stated)	·	–	·	–	·	·
CC(/C=N/NC(=O)CSc1n[nH]c(=O)[nH]c1=O)=C\c1ccccc1	–	–	–	–	–	–
CCCNC(=O)N[C@H]1CC[C@@H](CCn2cc(-c3cccc(F)c3)nn2)O[C@@H]1CO	·	+	·	·	–	–
c1ccc(COc2ncnc3c2ncn3CCCN2CCN(c3ncccn3)CC2)cc1	–	–	·	–	–	–
C/C(=N\NC(=O)CNc1ccc(F)cc1)c1cc2ccccc2o1	–	+	–	–	–	–
O=C(CSc1nc2ccccc2c(=O)n1Cc1ccccc1)Nc1ccc(Br)cc1C(=O)O	–	–	–	–	·	·
C[C@]12CC[C@@H]3c4ccc(O)cc4CC[C@H]3[C@@H]1C[C@@H](O)[C@@H]2O	–	–	–	–	·	·
CC(=O)Nc1cc(-c2ccccc2Cl)cn2c(-c3ccc(S(C)(=O)=O)cc3)cnc12	–	+	·	·	–	–
COc1ccc(OCCCC(=O)Nc2cccnc2)cc1	–	–	–	–	·	·
O=C(NCc1ccco1)c1ccc(-c2ccc(F)c(F)c2)c2ccoc12	–	–	·	·	·	·
FC(F)(F)c1ccccc1CN1CCCC(N2CCN(c3ccccc3)CC2)C1 (configuration not stated)	–	–	–	–	–	10
